Results on 11 compounds are retold here after ChEMBL document CHEMBL1127468, “A marked change of receptor affinity of the 2-methyl-5-(3-hydroxyphenyl)morphans upon attachment of an (E)-8-benzylidene moiety: synthesis and evaluation of a new class of sigma receptor ligands” (J Med Chem, 1994).

In experiment [1] the target is Kappa-type opioid receptor (Cavia porcellus, UniProt P41144). Put plainly: Inhibition of radioligand [3H]U-69593 binding to kappa 1 receptor of guinea pig brain. The method, boiled down:
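Guinea pig brain membranes pretreated with irreversible ligands BIT and FIT to deplete mu and delta sites. Nonspecific binding with 1 μM U69,593. 8-10 drug concentrations, run twice.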

Experiment [2] deals with Glutamate NMDA receptor. As to the kind of experiment: Inhibition of radioligand [3H]TCP binding to PCP site in rat brain. It is filed as tissue-based.
In experiment [3] the target is Muscarinic acetylcholine receptor. As to the kind of experiment: Inhibition of radioligand [3H]NMS binding to muscarinic receptor of rat brain.
For experiment [4], the target named is Delta-type opioid receptor (Rattus norvegicus, UniProt P33533). As to the kind of experiment: Inhibition of radioligand [3H]DADLE binding to rat brain delta receptor. In a few lines: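 Rat brain membranes; [3H]DADLE 1.7-2.5 nM, 3-4 h at 25 °C in 10 mM Tris-HCl pH 7.4 with 100 mM choline chloride, 3 mM MnCl2, 100 nM DAMGO to block mu sites, and protease inhibitor cocktail. Nonspecific binding with 20 μM levallorphan. 8-10 test drug concentrations, run twice; dilutions in Tris buffer with 1 mg/mL BSA.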

For experiment [5], the target named is Mu-type opioid receptor (Rattus norvegicus, UniProt P33535). Put plainly: Inhibition of radioligand [3H]DAMGO binding to rat brain mu receptor. The method, boiled down:
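Rat brain membranes labelled with [3H]DAMGO (1-3 nM), incubated 4 h at 25 °C in 50 mM Tris-HCl pH 7.4 with protease inhibitor cocktail. Nonspecific binding defined by 20 μM levallorphan. Displacement by 8-10 test drug concentrations, done twice; drug dilutions in 10 mM Tris-HCl pH 7.4 containing 1 mg/mL BSA.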

For experiment [6], the target named is Glutamate NMDA receptor. As to the kind of experiment: Inhibition of radioligand [3H]TCP binding to rat brain PCP site.
Experiment [7] can be described thus: Ratio of Ki values tested against sigma receptor and Mu receptor.
The subject of experiment [8] is Glutamate NMDA receptor. Put plainly: Inhibition of radioligand [3H]TCP binding to PCP site in rat brain; No inhibition. It is filed as tissue-based.

Chain of Delta-type opioid receptor (P33533 whole entry): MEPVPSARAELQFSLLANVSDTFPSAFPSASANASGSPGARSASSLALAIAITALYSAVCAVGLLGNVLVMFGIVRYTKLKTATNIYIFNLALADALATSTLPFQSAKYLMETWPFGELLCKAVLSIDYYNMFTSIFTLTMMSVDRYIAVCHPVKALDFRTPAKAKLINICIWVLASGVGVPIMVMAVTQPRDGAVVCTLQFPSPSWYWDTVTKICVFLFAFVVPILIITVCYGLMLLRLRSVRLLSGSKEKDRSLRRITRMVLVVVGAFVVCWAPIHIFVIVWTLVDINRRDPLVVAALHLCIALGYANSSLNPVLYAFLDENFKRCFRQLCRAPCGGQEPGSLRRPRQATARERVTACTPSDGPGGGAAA
Chain of Kappa-type opioid receptor (P41144 whole entry): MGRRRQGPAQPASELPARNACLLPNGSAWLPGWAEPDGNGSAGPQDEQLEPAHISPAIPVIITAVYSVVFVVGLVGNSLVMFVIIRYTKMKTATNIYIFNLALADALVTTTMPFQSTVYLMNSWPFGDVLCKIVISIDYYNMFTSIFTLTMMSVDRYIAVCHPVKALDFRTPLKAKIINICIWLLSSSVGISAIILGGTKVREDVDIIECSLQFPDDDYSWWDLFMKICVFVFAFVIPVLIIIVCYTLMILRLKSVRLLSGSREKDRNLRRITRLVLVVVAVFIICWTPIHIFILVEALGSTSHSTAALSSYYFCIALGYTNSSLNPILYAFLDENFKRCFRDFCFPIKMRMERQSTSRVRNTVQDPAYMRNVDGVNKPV
Chain of Mu-type opioid receptor (P33535 whole entry): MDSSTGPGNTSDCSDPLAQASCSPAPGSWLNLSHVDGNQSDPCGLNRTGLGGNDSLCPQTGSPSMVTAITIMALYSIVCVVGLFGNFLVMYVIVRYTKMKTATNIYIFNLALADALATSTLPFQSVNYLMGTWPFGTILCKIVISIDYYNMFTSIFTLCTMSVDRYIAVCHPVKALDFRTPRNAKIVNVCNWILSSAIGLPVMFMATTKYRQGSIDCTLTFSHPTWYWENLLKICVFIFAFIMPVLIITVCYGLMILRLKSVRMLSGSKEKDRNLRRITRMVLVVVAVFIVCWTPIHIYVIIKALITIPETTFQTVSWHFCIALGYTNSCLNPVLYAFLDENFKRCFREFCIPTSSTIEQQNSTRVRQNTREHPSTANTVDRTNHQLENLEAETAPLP

For `CN1CC[C@@]2(c3cccc(O)c3)CC(=O)/C(=C/c3ccccc3)[C@@H]1C2`, the inhibitory constant (Ki) in experiment [1] is 889 nM; in experiment [2], > 100000 nM; in experiment [3], 7400 nM; in experiment [4], 1990 nM; in experiment [5] it was 392 nM.
For `CN1CCC2(c3cccc(O)c3)CC(=O)CC1C2` (stereo in doubt), the Ki in experiment [1] was 491 nM; in experiment [6], > 100000 nM; in experiment [3], 25300 nM; in experiment [4] it was 121 nM; in experiment [5] it was 8.7 nM.
Consider `CN1CCC2(c3cccc(O)c3)CC(=O)/C(=C/c3ccccc3)C1C2` (stereo not drawn), for which the inhibition constant (Ki) is 576 nM in experiment [1]; > 100000 nM in experiment [2]; 14400 nM in experiment [3]; > 500 nM in experiment [4]; 33.9 nM in experiment [5].
As to `CN1CCC2(c3cccc(O)c3)CC(=O)CC1C2` (stereo in doubt; 4), the Ki in experiment [1] was 1010 nM; in experiment [3] it was 46400 nM; in experiment [4] it was 320 nM; in experiment [5], 5.5 nM.
For the compound `COc1cccc(C23CCN(C)C(CC(=O)C2)C3)c1` (stereo not drawn), the figures for the Ki in experiment [6] and in experiment [3] were > 100000 nM and 23300 nM, respectively.
For the compound `CN1CC[C@@]2(c3cccc(O)c3)CC(=O)/C(=C/c3ccc(Cl)c(Cl)c3)[C@H]1C2`, the Ki in experiment [1] is > 500 nM; in experiment [2], > 100000 nM; in experiment [3], 18600 nM; in experiment [4], 271 nM; in experiment [5], 4.5 nM.
As to `CN1CC[C@]2(c3cccc(O)c3)CC(=O)/C(=C/c3ccccc3)[C@H]1C2`, the Ki in experiment [1] is 1090 nM; in experiment [2], ~100000 nM; in experiment [3], 26000 nM; in experiment [4], 735 nM; in experiment [5], 37.6 nM.
Regarding `COc1cccc(C23CCN(C)C(C2)/C(=C\c2ccccc2)C(=O)C3)c1` (stereo not drawn), the Ki in experiment [2] was > 50000 nM; in experiment [3], 11600 nM.
Turning to `C[N+]1(C)CCC2(c3cccc(O)c3)CC(=O)/C(=C/c3ccccc3)C1C2.[I-]` (stereo not drawn), the inhibition constant (Ki) was > 5000 nM in experiment [1]; 14700 nM in experiment [3]; > 1000 nM in experiment [4]; > 700 nM in experiment [5]; “Not Active” in experiment [8]. For the same compound, in experiment [7], the Ratio was < 7.7.
Turning to `CN1CC[C@@]2(c3cccc(O)c3)CC(=O)/C(=C/c3ccc(Cl)c(Cl)c3)[C@@H]1C2`, the Ki is > 500 nM in experiment [1]; > 100000 nM in experiment [2]; 50300 nM in experiment [3]; > 500 nM in experiment [4]; 45.1 nM in experiment [5].
In the case of `CN1CCC2(c3cccc(O)c3)CC(=O)/C(=C/c3ccc(Cl)c(Cl)c3)C1C2` (stereo not drawn), the Ki in experiment [1] was > 500 nM; in experiment [2], > 100000 nM; in experiment [4] it was 240 nM; in experiment [5], 6.1 nM.
